Measurements gathered from unrelated publications.
Sample: plasma
Route: oral

| SMILES | system | conditions | Cmax |
| --- | --- | --- | --- |
| CC(C)n1cc(C#N)c2cc(-n3cc(C(=O)O)cn3)ccc21 | human | 200 mg, single dose, fed | 5400 ng/mL |
| Cn1cc(-c2ccc(S(=O)(=O)[C@@H]3C[C@@H](C(=O)NC4(C#N)CC4)N(C(=O)C4(C(F)(F)F)CC4)C3)c(C(F)(F)F)c2)cn1 | human | 100 mg, single dose, fasted, healthy volunteers | 516 ng/mL |
| COc1ccc([C@@H]2CN(C(=O)[C@@H](O)CO)C[C@@]2(C)[C@@H](C)O)cc1OC1CN(c2ccc(C)cn2)C1 | human | 1.5 mg, single dose, healthy volunteers | 76.5 ng/mL |
| CC(C)(O)c1ccccc1-c1ccc2[nH]c(/C=C/c3ccc(C(F)(F)F)cc3)nc2c1 | male human | 2 mg, single dose, fasted, healthy volunteers | 7.66 ng/mL |
| COc1cc(C(=O)NC2CCN(C)CC2)c(F)cc1Nc1ncc(C(F)(F)F)c(Oc2cccc3c2C(=O)N(C)C3)n1 | human | 25 mg, multiple doses, once daily, steady state, patients | 405 nM |
| COCCOc1cnc2ccn([C@H](C)c3nnc4c(F)cc(-c5cnn(C)c5)cn34)c(=O)c2c1 | human | 300 mg, multiple doses, once daily, patients | 4140 ng/mL |
| CCn1c(=O)c(-c2cc(NC(=O)Nc3ccccc3)c(F)cc2Br)cc2cnc(NC)cc21 | human | 150 mg, single dose, patients | 502 ng/mL |
| CCc1nc2c(C)cc(N3CCN(CC(=O)N4CC(O)C4)CC3)cn2c1N(C)c1nc(-c2ccc(F)cc2)c(C#N)s1 | human | 150 mg, single dose, fed, healthy volunteers | 1400 ng/mL |
| CO[C@H]1CC[C@H](N2C(=O)CNc3ncc(-c4ccc(C(C)(C)O)nc4)nc32)CC1 | human | 15 mg, patients | 97.4 ng/mL |
